Values joined by “and” are separate entries in the source; they are usually repeats but may differ in a detail not shown here. Identical values can stand only once.
Experiments:
[1] = tested on: Rattus norvegicus; test: Change in heart rate after iv administration of 800 ug/Kg compound (treatment with hexamethonium (5 mg/Kg, iv)in anesthetized rats; assay type: functional
Summary of the method: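 Urethane-anesthetized male Wistar rats, 6 per group, received iv doses of 200-1600 µg/kg (ratio 2.0) given alone or under a pretreatment. Pretreatments were continuous iv papaverine infusion (1 mg/kg/min), reserpine 5 mg/kg/day ip for 2 days, or hexamethonium 5 mg/kg iv. Peak changes in femoral arterial BP and HR were recorded; values are mean ± SE.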

[2] = tested on: Rattus norvegicus; test: Change in heart rate after iv administration of 1600 ug/Kg in the presence of noradrenaline (agonist) in anesthetized rats; assay type: functional
Summary of the method: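 Urethane-anesthetized male Wistar rats (16 rats, two equal groups) received 400 or 1600 µg/kg compound iv. Cardiovascular responses to iv agonist boluses (noradrenaline 1 µg/kg, acetylcholine 2.50 µg/kg, adrenaline, isoprenaline) were measured before and after compound dosing. Peak responses are given as mean ± SE; p < 0.05 versus control mean.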

[3] = tested on: Rattus norvegicus; test: Change in systolic blood pressure after iv administration of 400 ug/Kg in the presence of acetylcholine (agonist) in anesthetized rats; assay type: functional, Artery
Summary of the method: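 Anesthetized male Wistar rats, two groups of 8, received 400 or 1600 µg/kg iv. Before and after this dose, iv agonist challenges were given: noradrenaline 1 µg/kg, adrenaline, acetylcholine 2.50 µg/kg, or isoprenaline. Systolic/diastolic BP, heart rate and dP/dt responses were recorded before (control) and after dosing; significance was set at p < 0.05 versus control.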

[4] = tested on: Rattus norvegicus; test: Change in respiratory frequency after iv administration of 1600 ug/Kg in anesthetized rats; assay type: functional
Summary of the method: (§1)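 Male Wistar rats (299 ± 3 g) were anesthetized with ethylurethane ip, tracheally cannulated and breathing spontaneously, at 37 °C, and stabilized for 60 min. Doses of 50-3200 µg/kg (ratio 2.0) in saline were injected by femoral vein, 50 µL each. Recordings: femoral arterial BP, electromagnetic abdominal-aortic flow, SV from integrated pulsatile flow, polygraphic RF. Peak changes, mean ± SE, n = 12 (n = 7 at 3200).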

[5] = tested on: Rattus norvegicus; test: Change in respiratory frequency after iv administration of 400 ug/Kg in anesthetized rats; assay type: functional; summary of the method: as §1
[6] = tested on: Rattus norvegicus; test: Change in diastolic blood pressure after iv administration of 800 ug/Kg compound (treatment with reserpine(5 mg/kg/day for 2 days, ip)in anesthetized rats; assay type: functional, Artery
Summary of the method: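 In anesthetized male Wistar rats, responses to iv compound (200–1600 µg/kg, ratio 2.0) were measured alone and under three pretreatments: continuous iv papaverine infusion (1 mg/kg/min), ip reserpine (5 mg/kg/day for 2 days), or iv hexamethonium (5 mg/kg). Peak changes are given as mean ± SE, n = 6 per group; p < 0.05 versus control.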

[7] = tested on: Rattus norvegicus; test: Maximum rate of rise of the left ventricular isovolumetric pressure was measured after iv administration of 800 ug/Kg compound (treatment with papaverine(1 mg/Kg/min, iv)in anesthetized rats; assay type: functional, Heart left ventricle
Summary of the method: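 Anesthetized rats, n = 6 per group, received iv doses of 200–1600 µg/kg (ratio 2.0) either alone (control) or under pretreatment: continuous iv papaverine infusion 1 mg/kg/min, reserpine 5 mg/kg/day ip for 2 days, or hexamethonium 5 mg/kg iv. Peak changes in BP, heart rate and dP/dt recorded; means ± SE, p < 0.05 versus control.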

[8] = tested on: Rattus norvegicus; test: Change in stroke volume after iv administration of 400 ug/Kg in anesthetized rats; assay type: functional; summary of the method: as §1

Compound: COc1ccc(C2C(c3ccc(OC)c(OC)c3)[C@H](C(=O)NCCCC/N=C(\N)NCC=C(C)C)[C@@H]2C(=O)NCCCC/N=C(\N)NCC=C(C)C)cc1OC (some centres undefined) [CARACASANDIAMIDE]
- Heart rate [1]: -57 beats min-1
- Heart rate [2]: 13 beats min-1
- BP [3]: -27 mmHg
- Change in respiratory frequency [4]: -61 beats min-1 and -64%
- Change in respiratory frequency [5]: -3 beats min-1 and -3%
- BP [6]: -12 mmHg
- dP/dt [7]: 2967 mmHg s-1
- Change in stroke volume [8]: -23%
- Stroke volume [8]: -46 µL
